Assay results taken from ChEMBL document CHEMBL4732237, “Discovery of 4-alkoxy-2-aryl-6,7-dimethoxyquinolines as a new class of topoisomerase I inhibitors endowed with potent in vitro anticancer activity” (2021).

Legend:
Type in all cases: functional
Settings in all cases: read-out: GI
HL-60(TB) = experiment: Growth inhibition of human HL-60(TB) cells at 10 uM incubated for 48 hrs by sulforhodamine B assay relative to control
How it was run: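 NCI-60 one-dose screen: same culture, 48 h drug exposure and SRB read-out. Reported as percent growth relative to no-drug control and to time-zero cell number; 0–100 means growth inhibition, below 0 means lethality.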

K562 = experiment: Growth inhibition of human K562 cells at 10 uM incubated for 48 hrs by sulforhodamine B assay relative to control
How it was run: (§1)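 NCI-60 single-dose screen. Cells were grown in RPMI 1640 with 5% FBS and 2 mM L-glutamine and plated 24 h before drug addition. Compound was added at one concentration in DMSO-derived medium and incubated for 48 h at 37 °C in 5% CO2. Read-out was SRB protein stain at 515 nm. Result is percent growth versus the no-drug control and the time-zero cell count; values below 0 indicate lethality.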

MOLT-4 = experiment: Growth inhibition of human MOLT-4 cells at 10 uM incubated for 48 hrs by sulforhodamine B assay relative to control
How it was run: (§2)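 NCI one-dose screen. Cells grown in RPMI 1640 with 5% FBS and 2 mM L-glutamine, plated and incubated 24 h at 37 °C, 5% CO2. DMSO-dissolved drug added, then 48 h further incubation. Adherent cells fixed with cold TCA, suspension cells fixed after settling. Stained with 0.4% SRB, absorbance read at 515 nm. Reported as percent growth relative to no-drug control and time-zero cell number.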

SR = experiment: Growth inhibition of human SR cells at 10 uM incubated for 48 hrs by sulforhodamine B assay relative to control; how it was run: as §2
EKVX = experiment: Growth inhibition of human EKVX cells at 10 uM incubated for 48 hrs by sulforhodamine B assay relative to control; how it was run: as §1
HOP-92 = experiment: Growth inhibition of human HOP-92 cells at 10 uM incubated for 48 hrs by sulforhodamine B assay relative to control; how it was run: as §1
NCI-H226 = experiment: Growth inhibition of human NCI-H226 cells at 10 uM incubated for 48 hrs by sulforhodamine B assay relative to control; how it was run: as §2
NCI-H23 = experiment: Growth inhibition of human NCI-H23 cells at 10 uM incubated for 48 hrs by sulforhodamine B assay relative to control; how it was run: as §2
NCI-H322M = experiment: Growth inhibition of human NCI-H322M cells at 10 uM incubated for 48 hrs by sulforhodamine B assay relative to control; how it was run: as §2
NCI-H460 = experiment: Growth inhibition of human NCI-H460 cells at 10 uM incubated for 48 hrs by sulforhodamine B assay relative to control; how it was run: as §2
COLO 205 = experiment: Growth inhibition of human COLO 205 cells at 10 uM incubated for 48 hrs by sulforhodamine B assay relative to control; how it was run: as §1
SW-620 = experiment: Growth inhibition of human SW-620 cells at 10 uM incubated for 48 hrs by sulforhodamine B assay relative to control
How it was run: (§3)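 NCI one-dose screen across a 59-line panel. Cells were grown in RPMI 1640 with 5% FBS and 2 mM L-glutamine, plated and pre-incubated 24 h, then exposed to drug for 48 h at 37 °C, 5% CO2. Adherent cells were fixed with cold TCA (10% final), stained with 0.4% SRB in 1% acetic acid and read at 515 nm. Result is percent growth relative to no-drug control and time-zero cell count.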

SF-268 = experiment: Growth inhibition of human SF-268 cells at 10 uM incubated for 48 hrs by sulforhodamine B assay relative to control; how it was run: as §2
SF-295 = experiment: Growth inhibition of human SF-295 cells at 10 uM incubated for 48 hrs by sulforhodamine B assay relative to control; how it was run: as §2
SNB-19 = experiment: Growth inhibition of human SNB-19 cells at 10 uM incubated for 48 hrs by sulforhodamine B assay relative to control; how it was run: as §2
SNB-75 = experiment: Growth inhibition of human SNB-75 cells at 10 uM incubated for 48 hrs by sulforhodamine B assay relative to control; how it was run: as §2
U-251 = experiment: Growth inhibition of human U-251 cells at 10 uM incubated for 48 hrs by sulforhodamine B assay relative to control; how it was run: as §3
LOX IMVI = experiment: Growth inhibition of human LOX IMVI cells at 10 uM incubated for 48 hrs by sulforhodamine B assay relative to control; how it was run: as §1
Malme-3M = experiment: Growth inhibition of human Malme-3M cells at 10 uM incubated for 48 hrs by sulforhodamine B assay relative to control; how it was run: as §2
M14 = experiment: Growth inhibition of human M14 cells at 10 uM incubated for 48 hrs by sulforhodamine B assay relative to control; how it was run: as §1
MDA-MB-435 = experiment: Growth inhibition of human MDA-MB-435 cells at 10 uM incubated for 48 hrs by sulforhodamine B assay relative to control; how it was run: as §1
SK-MEL-2 = experiment: Growth inhibition of human SK-MEL-2 cells at 10 uM incubated for 48 hrs by sulforhodamine B assay relative to control; how it was run: as §2
UACC-62 = experiment: Growth inhibition of human UACC-62 cells at 10 uM incubated for 48 hrs by sulforhodamine B assay relative to control; how it was run: as §3
IGROV-1 = experiment: Growth inhibition of human IGROV-1 cells at 10 uM incubated for 48 hrs by sulforhodamine B assay relative to control; how it was run: as §1
OVCAR-3 = experiment: Growth inhibition of human OVCAR-3 cells at 10 uM incubated for 48 hrs by sulforhodamine B assay relative to control; how it was run: as §2
OVCAR-4 = experiment: Growth inhibition of human OVCAR-4 cells at 10 uM incubated for 48 hrs by sulforhodamine B assay relative to control; how it was run: as §2
OVCAR-5 = experiment: Growth inhibition of human OVCAR-5 cells at 10 uM incubated for 48 hrs by sulforhodamine B assay relative to control; how it was run: as §2
OVCAR-8 = experiment: Growth inhibition of human OVCAR-8 cells at 10 uM incubated for 48 hrs by sulforhodamine B assay relative to control; how it was run: as §2
NCI/ADR-RES = experiment: Growth inhibition of human NCI/ADR-RES cells at 10 uM incubated for 48 hrs by sulforhodamine B assay relative to control; how it was run: as §2
UO-31 = experiment: Growth inhibition of human UO-31 cells at 10 uM incubated for 48 hrs by sulforhodamine B assay relative to control; how it was run: as §3
PC-3 = experiment: Growth inhibition of human PC-3 cells at 10 uM incubated for 48 hrs by sulforhodamine B assay relative to control; how it was run: as §2
MCF7 = experiment: Growth inhibition of human MCF7 cells at 10 uM incubated for 48 hrs by sulforhodamine B assay relative to control; how it was run: as §1
MDA-MB-231 = experiment: Growth inhibition of human MDA-MB-231 cells at 10 uM incubated for 48 hrs by sulforhodamine B assay relative to control; how it was run: as §1
Hs-578T = experiment: Growth inhibition of human HS-578T cells at 10 uM incubated for 48 hrs by sulforhodamine B assay relative to control; how it was run: as §1
BT-549 = experiment: Growth inhibition of human BT-549 cells at 10 uM incubated for 48 hrs by sulforhodamine B assay relative to control; how it was run: as §1
MDA-MB-468 = experiment: Growth inhibition of human MDA-MB-468 cells at 10 uM incubated for 48 hrs by sulforhodamine B assay relative to control; how it was run: as §1

SMILES | inhibition of growth at 10 µM (HL-60(TB)) [%] | inhibition of growth at 10 µM (K562) [%] | inhibition of growth at 10 µM (MOLT-4) [%] | inhibition of growth at 10 µM (SR) [%] | inhibition of growth at 10 µM (EKVX) [%] | inhibition of growth at 10 µM (HOP-92) [%] | inhibition of growth at 10 µM (NCI-H226) [%] | inhibition of growth at 10 µM (NCI-H23) [%] | inhibition of growth at 10 µM (NCI-H322M) [%] | inhibition of growth at 10 µM (NCI-H460) [%] | inhibition of growth at 10 µM (COLO 205) [%] | inhibition of growth at 10 µM (SW-620) [%] | inhibition of growth at 10 µM (SF-268) [%] | inhibition of growth at 10 µM (SF-295) [%] | inhibition of growth at 10 µM (SNB-19) [%] | inhibition of growth at 10 µM (SNB-75) [%] | inhibition of growth at 10 µM (U-251) [%] | inhibition of growth at 10 µM (LOX IMVI) [%] | inhibition of growth at 10 µM (Malme-3M) [%] | inhibition of growth at 10 µM (M14) [%] | further results
COc1cc2nc(-c3ccc(Cl)cc3)cc(OCCN3CCOCC3)c2cc1OC | 3 | 3 | 3 | 3 | 3 | 3 | 3 | 3 | 3 | 3 | 3 | 3 | 3 | 3 | 3 | 3 | 3 | 3 | 3 | 3 | inhibition of growth at 10 µM (MDA-MB-435): 3%; inhibition of growth at 10 µM (SK-MEL-2): 3%; inhibition of growth at 10 µM (UACC-62): 3%; inhibition of growth at 10 µM (IGROV-1): 3%; inhibition of growth at 10 µM (OVCAR-3): 3%; inhibition of growth at 10 µM (OVCAR-4): 3%; inhibition of growth at 10 µM (OVCAR-5): 3%; inhibition of growth at 10 µM (OVCAR-8): 3%; inhibition of growth at 10 µM (NCI/ADR-RES): 3%; inhibition of growth at 10 µM (UO-31): 3%; inhibition of growth at 10 µM (PC-3): 3%; inhibition of growth at 10 µM (MCF7): 3%; inhibition of growth at 10 µM (MDA-MB-231): 3%; inhibition of growth at 10 µM (Hs-578T): 3%; inhibition of growth at 10 µM (BT-549): 3%; inhibition of growth at 10 µM (MDA-MB-468): 3%
COc1cc2nc(-c3ccc(Cl)cc3)cc(OCCCN3CCCC3)c2cc1OC | 62 | 62 | 62 | 62 | 62 | 62 | 62 | 62 | 62 | 62 | 62 | 62 | 62 | 62 | 62 | 62 | 62 | 62 | 62 | 62 | inhibition of growth at 10 µM (MDA-MB-435): 62%; inhibition of growth at 10 µM (SK-MEL-2): 62%; inhibition of growth at 10 µM (UACC-62): 62%; inhibition of growth at 10 µM (IGROV-1): 62%; inhibition of growth at 10 µM (OVCAR-3): 62%; inhibition of growth at 10 µM (OVCAR-4): 62%; inhibition of growth at 10 µM (OVCAR-5): 62%; inhibition of growth at 10 µM (OVCAR-8): 62%; inhibition of growth at 10 µM (NCI/ADR-RES): 62%; inhibition of growth at 10 µM (UO-31): 62%; inhibition of growth at 10 µM (PC-3): 62%; inhibition of growth at 10 µM (MCF7): 62%; inhibition of growth at 10 µM (MDA-MB-231): 62%; inhibition of growth at 10 µM (Hs-578T): 62%; inhibition of growth at 10 µM (BT-549): 62%; inhibition of growth at 10 µM (MDA-MB-468): 62%
COc1cc2nc(-c3ccsc3)cc(OCCCN3CCC(O)CC3)c2cc1OC | 32 | 32 | 32 | 32 | 32 | 32 | 32 | 32 | 32 | 32 | 32 | 32 | 32 | 32 | 32 | 32 | 32 | 32 | 32 | 32 | inhibition of growth at 10 µM (MDA-MB-435): 32%; inhibition of growth at 10 µM (SK-MEL-2): 32%; inhibition of growth at 10 µM (UACC-62): 32%; inhibition of growth at 10 µM (IGROV-1): 32%; inhibition of growth at 10 µM (OVCAR-3): 32%; inhibition of growth at 10 µM (OVCAR-4): 32%; inhibition of growth at 10 µM (OVCAR-5): 32%; inhibition of growth at 10 µM (OVCAR-8): 32%; inhibition of growth at 10 µM (NCI/ADR-RES): 32%; inhibition of growth at 10 µM (UO-31): 32%; inhibition of growth at 10 µM (PC-3): 32%; inhibition of growth at 10 µM (MCF7): 32%; inhibition of growth at 10 µM (MDA-MB-231): 32%; inhibition of growth at 10 µM (Hs-578T): 32%; inhibition of growth at 10 µM (BT-549): 32%; inhibition of growth at 10 µM (MDA-MB-468): 32%
